ChEMBL document CHEMBL1123617, “Antipsychotic activity of substituted gamma-carbolines” (J Med Chem, 1987)
Values belong to the compound of their own block, whether it stands above or below them.

Assays:
D(2) dopamine receptor [1] = biological target: T1, D(2) dopamine receptor (Rattus norvegicus, UniProt P61169); assay: In vitro Dopamine receptor D2 affinity by using [3H]spiperone as the radioligand in rat limbic system at 1 uM concentration of compound; value may range from 14 to 22; type: tissue-based
T1 sequence (P61169 whole entry): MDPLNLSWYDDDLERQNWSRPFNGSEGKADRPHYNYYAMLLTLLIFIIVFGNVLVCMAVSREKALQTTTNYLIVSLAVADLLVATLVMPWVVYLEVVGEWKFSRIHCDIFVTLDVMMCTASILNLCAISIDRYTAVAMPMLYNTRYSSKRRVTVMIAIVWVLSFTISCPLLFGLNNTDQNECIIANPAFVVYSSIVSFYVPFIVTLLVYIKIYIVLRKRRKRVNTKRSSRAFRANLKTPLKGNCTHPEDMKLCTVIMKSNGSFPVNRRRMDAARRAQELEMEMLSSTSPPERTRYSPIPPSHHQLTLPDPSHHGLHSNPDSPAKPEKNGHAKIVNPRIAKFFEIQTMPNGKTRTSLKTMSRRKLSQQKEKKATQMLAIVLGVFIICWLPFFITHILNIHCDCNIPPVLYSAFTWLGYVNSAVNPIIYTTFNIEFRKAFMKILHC

Rattus norvegicus [2] = assay: Potential antipsychotic activity was assessed by measuring the ability to block the conditioned avoidance response(CAR) in rats on oral administration; type: functional
[3] = biological target: T2, Serotonin 2 (5-HT2) receptor (Rattus norvegicus, UniProt P30994+P08909+P14842); assay: In vitro 5-hydroxytryptamine 2 receptor affinity by using [3H]spiperone as the radioligand in rat cortical tissue; value may range from 136 to 220
Rattus norvegicus [4] = assay: Potential antipsychotic activity was assessed by measuring the ability to block the conditioned avoidance response(CAR) in rats on oral administration.; type: functional
D(2) dopamine receptor [5] = biological target: T1, D(2) dopamine receptor; assay: In vitro Dopamine receptor D2 affinity by using [3H]spiperone as the radioligand in rat limbic system at 1 uM concentration of compound; type: tissue-based
[6] = biological target: T2, Serotonin 2 (5-HT2) receptor; assay: In vitro 5-hydroxytryptamine 2 receptor affinity by using [3H]spiperone as the radioligand in rat cortical tissue; value may range from 165 to 263
Rattus norvegicus [7] = assay: Potential antipsychotic activity was assessed by measuring the ability to block the conditioned avoidance response(CAR) in rats on oral administration; value may range from 11 to 81; type: functional
Method in brief: (§1)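 Each session had 60 trials, with a control session before every drug run. Trials with no avoidance response (avoidance block) were summed over rats at each dose and expressed as a percentage of total trials. Control avoidance was set at 100%. The dose giving 50% block (AB50) was fitted by least squares.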

D(2) dopamine receptor [8] = biological target: T1, D(2) dopamine receptor; assay: In vitro Dopamine receptor D2 affinity by using [3H]spiperone as the radioligand in rat limbic system at 1 uM concentration of compound; value may range from 20 to 130; type: tissue-based
Mus musculus [9] = species: Mus musculus; assay: animal or person; conditions: ip
Mus musculus [10] = species: Mus musculus; assay: animal or person; conditions: ip; remark: listed apart in the source
[11] = biological target: D(2) dopamine receptor (Rattus norvegicus) (UniProt P61169); assay: In vitro Dopamine receptor D2 affinity by using [3H]spiperone as the radioligand in rat limbic system at 1 uM concentration of compound at 1 uM; type: tissue-based
Sequence of D(2) dopamine receptor (Rattus norvegicus) (P61169 whole entry): as above

D(2) dopamine receptor [12] = biological target: T1, D(2) dopamine receptor; assay: In vitro Dopamine receptor D2 affinity by using [3H]spiperone as the radioligand in rat limbic system at 1 uM concentration of compound; value may range from 1 to 2; type: tissue-based
Rattus norvegicus [13] = assay: Potential antipsychotic activity was assessed by measuring the ability to block the conditioned avoidance response(CAR) in rats on oral administration; value may range from 30 to 62; type: functional; method in brief: as §1
[14] = biological target: T2, Serotonin 2 (5-HT2) receptor; assay: In vitro 5-hydroxytryptamine 2 receptor affinity by using [3H]spiperone as the radioligand in rat cortical tissue.
[15] = biological target: T2, Serotonin 2 (5-HT2) receptor; assay: In vitro 5-hydroxytryptamine 2 receptor affinity by using [3H]spiperone as the radioligand in rat cortical tissue.; value may range from 140 to 980
Rattus norvegicus [16] = assay: Potential antipsychotic activity was assessed by measuring the ability to block the conditioned avoidance response(CAR) in rats on oral administration; value may range from 10 to 34; type: functional; method in brief: as §1
D(2) dopamine receptor [17] = biological target: T1, D(2) dopamine receptor; assay: In vitro Dopamine receptor D2 affinity by using [3H]spiperone as the radioligand in rat limbic system at 1 uM concentration of compound; value may range from 39 to 78; type: tissue-based
[18] = biological target: T2, Serotonin 2 (5-HT2) receptor; assay: In vitro 5-hydroxytryptamine 2 receptor affinity by using [3H]spiperone as the radioligand in rat cortical tissue; value may range from 23 to 187
Rattus norvegicus [19] = assay: Potential antipsychotic activity was assessed by measuring the ability to block the conditioned avoidance response(CAR) in rats on oral administration; value may range from 6 to 63; type: functional; method in brief: as §1
D(2) dopamine receptor [20] = biological target: T1, D(2) dopamine receptor; assay: In vitro Dopamine receptor D2 affinity by using [3H]spiperone as the radioligand in rat limbic system at 1 uM concentration of compound; value may range from […]; type: tissue-based
[21] = biological target: T2, Serotonin 2 (5-HT2) receptor; assay: In vitro 5-hydroxytryptamine 2 receptor affinity by using [3H]-Spiperone as the radioligand in rat cortical tissue; value may range from 12 to 66

Ki (D(2) dopamine receptor [1]): 18 nM
Structure (SMILES): Fc1ccc(C(CCCN2CCc3[nH]c4ccc(F)cc4c3C2)c2ccc(F)cc2)cc1

Ki [3]: 173 nM
Structure (SMILES): Cl.Fc1ccc2[nH]c3c(c2c1)CN(CCc1ccccn1)CC3
AB50 (Rattus norvegicus [2]): 38 mg/kg

Ki (D(2) dopamine receptor [5]): 63 nM
Structure (SMILES): Cl.Fc1ccc2[nH]c3c(c2c1)CN(CCc1cnccn1)CC3
AB50 (Rattus norvegicus [4]): >40 mg/kg

Ki [6]: 211 nM
Structure (SMILES): Cl.Fc1ccc2[nH]c3c(c2c1)CN(CCc1ccncc1)CC3 [CARVOTROLINE HYDROCHLORIDE]
AB50 (Rattus norvegicus [7]): 23 mg/kg

Ki (D(2) dopamine receptor [8]): 60 nM
Structure (SMILES): c1cnc(N2CCN(CCCN3CCc4[nH]c5ccccc5c4C3)CC2)nc1

Structure (SMILES): O=C(CCCN1CCC(O)(c2ccc(Cl)cc2)CC1)c1ccc(F)cc1 [HALOPERIDOL]
ED50 (Mus musculus [9]): 0.1 mg/kg
ED50 (Mus musculus [10]): 0.1 mg/kg
AB50 (Rattus norvegicus [4]): 0.2 mg/kg

inhibition [11]: 41%
Structure (SMILES): Cl.c1ccc2c3c([nH]c2c1)CCN(CCCCc1ccncc1)C3
AB50 (Rattus norvegicus [4]): >20 mg/kg

Ki (D(2) dopamine receptor [12]): 1 nM
Structure (SMILES): Fc1ccc(-n2c3c(c4cc(F)ccc42)CN(CCCCc2ccnc4ccccc24)CC3)cc1

IC50 [14]: > 0.00005 M
Structure (SMILES): C[C@@H]1CN(CCCn2c3ccccc3c3ccccc32)C[C@H](C)N1 [RIMCAZOLE]
AB50 (Rattus norvegicus [13]): 39 mg/kg

Ki [15]: 480 nM
Structure (SMILES): Cl.Fc1ccc2[nH]c3c(c2c1)CN(CCCCc1ccncc1)CC3
AB50 (Rattus norvegicus [16]): 15 mg/kg

Ki (D(2) dopamine receptor [17]): 55 nM
Structure (SMILES): Cl.Clc1ccc2[nH]c3c(c2c1)CN(CCCN1CCN(c2ncccn2)CC1)CC3
AB50 (Rattus norvegicus [4]): >40 mg/kg

Ki [18]: 55 nM
Structure (SMILES): Cl.Fc1ccc(-n2c3c(c4cc(F)ccc42)CN(CCc2ccncc2)CC3)cc1
AB50 (Rattus norvegicus [19]): 16 mg/kg

Ki (D(2) dopamine receptor [20]): 126 nM
Ki [21]: 28 nM
Structure (SMILES): Cl.Clc1ccc2[nH]c3c(c2c1)CN(CCCc1cccnc1)CC3
AB50 (Rattus norvegicus [4]): >40 mg/kg
